Results published in ChEMBL document CHEMBL1153606, “Microwave assisted synthesis of new indophenazine 1,3,5-trisubstruted pyrazoline derivatives of benzofuran and their antimicrobial activity” (2009).
≈ marks a conversion by molar mass, not a printed value. Calls of active or inactive are those of the source. The calls are words filed in the database; no cut-off is given here.

Columns and labels:
Streptococcus pneumoniae [1] = test: Antibacterial activity against multidrug-resistant Streptococcus pneumoniae after 20 hrs by cylinder and well method; assay type: functional
Outline: (§1)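 Agar diffusion assay: organisms grown overnight on 2% agar with 5% sheep blood under 10% CO2. Inocula were diluted in Ringer solution, treated in Todd–Hewitt medium and spread on agar plates. Drug spots were applied, with about 5 × 10^3 CFU/spot. Plates were held at 37 °C for 20 h. Inhibition zones were read in mm against standard drugs and vehicle.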

Staphylococcus aureus [2] = test: Antibacterial activity against multidrug-resistant Staphylococcus aureus after 24 hrs by broth microdilution method; assay type: functional
Outline: (§2)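 MIC was determined in Mueller–Hinton broth.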

Streptococcus agalactiae [3] = test: Antibacterial activity against multidrug-resistant Streptococcus agalactiae after 24 hrs by broth microdilution method; assay type: functional; outline: as §2
Candida albicans = test: Antifungal activity against Candida albicans after 30 to 72 hrs by agar culture method; assay type: functional, organism-based
Outline: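 Agar well assay on C. albicans: compounds at a range of concentrations in DMF were loaded into 6 mm wells. Plates were incubated at 30 °C for 30–72 h. Inhibition zones were read in mm against standard drugs.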

Escherichia coli [4] = test: Antibacterial activity against multidrug-resistant Escherichia coli after 20 hrs by cylinder and well method; assay type: functional; outline: as §1
[5] = test system: Salmonella enterica subsp. enterica; test: Antibacterial activity against multidrug-resistant Salmonella typhi after 20 hrs by cylinder and well method; assay type: functional, Salmonella enterica subsp. enterica serovar Typhi; outline: as §1
Staphylococcus aureus [6] = test: Antibacterial activity against multidrug-resistant Staphylococcus aureus after 20 hrs by cylinder and well method; assay type: functional; outline: as §1
Pseudomonas aeruginosa [7] = test: Antibacterial activity against multidrug-resistant Pseudomonas aeruginosa after 20 hrs by cylinder and well method; assay type: functional; outline: as §1
Streptococcus agalactiae [8] = test: Antibacterial activity against multidrug-resistant Streptococcus agalactiae after 20 hrs by cylinder and well method; assay type: functional; outline: as §1
Escherichia coli [9] = test: Antibacterial activity against multidrug-resistant Escherichia coli broth after 24 hrs by broth microdilution method; assay type: functional; outline: as §2
Streptococcus pneumoniae [10] = test: Antibacterial activity against multidrug-resistant Streptococcus pneumoniae after 24 hrs by broth microdilution method; assay type: functional; outline: as §2
[11] = test system: Salmonella enterica subsp. enterica; test: Antibacterial activity against multidrug-resistant Salmonella typhi after 24 hrs by broth microdilution method; assay type: functional, Salmonella enterica subsp. enterica serovar Typhi; outline: as §2
Streptococcus pyogenes [12] = test: Antibacterial activity against multidrug-resistant Streptococcus pyogenes after 20 hrs by cylinder and well method; assay type: functional; outline: as §1
Streptococcus pyogenes [13] = test: Antibacterial activity against multidrug-resistant Streptococcus pyogenes after 24 hrs by broth microdilution method; assay type: functional; outline: as §2
Pseudomonas aeruginosa [14] = test: Antibacterial activity against multidrug-resistant Pseudomonas aeruginosa after 24 hrs by broth microdilution method; assay type: functional; outline: as §2

SMILES	inhibition zone (IZ) (Streptococcus pneumoniae [1]) [mm]	MIC (Staphylococcus aureus [2]) [µg/mL]	MIC (Streptococcus agalactiae [3]) [µg/mL]	Activity (Candida albicans)	inhibition zone (IZ) (Escherichia coli [4]) [mm]	inhibition zone (IZ) [5] [mm]	inhibition zone (IZ) (Staphylococcus aureus [6]) [mm]	inhibition zone (IZ) (Pseudomonas aeruginosa [7]) [mm]	inhibition zone (IZ) (Streptococcus agalactiae [8]) [mm]	MIC (Escherichia coli [9]) [µg/mL]	MIC (Streptococcus pneumoniae [10]) [µg/mL]	MIC [11] [µg/mL]	inhibition zone (IZ) (Streptococcus pyogenes [12]) [mm]	MIC (Streptococcus pyogenes [13]) [µg/mL]	MIC (Pseudomonas aeruginosa [14]) [µg/mL]
O=C(Cn1c2ccccc2c2nc3ccccc3nc21)N1N=C(c2cc3ccccc3o2)CC1c1ccc(O)cc1 (stereo not drawn)	12	6.5 (≈ 12.1 µM)	32.5 (≈ 60.5 µM)	inactive	10	8	14	8	8	14 (≈ 26 µM)	8.5 (≈ 15.8 µM)	19.5 (≈ 36.3 µM)	15	20.5 (≈ 38.1 µM)	26 (≈ 48.4 µM)
O=C(Cn1c2ccccc2c2nc3ccccc3nc21)N1N=C(c2cc3ccccc3o2)CC1c1ccccc1O (stereo not drawn)	12	6 (≈ 11.2 µM)	22 (≈ 40.9 µM)	inactive	18	13	13	15	11	1 (≈ 1.86 µM)	9.5 (≈ 17.7 µM)	8.5 (≈ 15.8 µM)	10	26 (≈ 48.4 µM)	3.5 (≈ 6.51 µM)
O=C(Cn1c2ccccc2c2nc3ccccc3nc21)N1N=C(c2cc3ccccc3o2)CC1c1cccc([N+](=O)[O-])c1 (stereo not drawn)	14	12.5 (≈ 22.1 µM)	26 (≈ 45.9 µM)	inactive	13	10	9	16	12	10.5 (≈ 18.5 µM)	8 (≈ 14.1 µM)	13 (≈ 22.9 µM)	12	28 (≈ 49.4 µM)	5.5 (≈ 9.71 µM)
COc1ccccc1C1CC(c2cc3ccccc3o2)=NN1C(=O)Cn1c2ccccc2c2nc3ccccc3nc21 (stereo not drawn)	10	7.5 (≈ 13.6 µM)	25 (≈ 45.3 µM)	inactive	9	7	11	12	9	16.5 (≈ 29.9 µM)	11.5 (≈ 20.8 µM)	15.5 (≈ 28.1 µM)	15	22.5 (≈ 40.8 µM)	14.5 (≈ 26.3 µM)
C[C@@H]1CN(c2c(F)c(N)c3c(=O)c(C(=O)O)cn(C4CC4)c3c2F)C[C@H](C)N1 [SPARFLOXACIN]	34	0.25 (≈ 0.637 µM)	12 (≈ 30.6 µM)	–	30	34	36	33	38	0.26 (≈ 0.663 µM)	0.04 (≈ 0.102 µM)	0.5 (≈ 1.27 µM)	38	15 (≈ 38.2 µM)	4.6 (≈ 11.7 µM)
COc1ccc(C2CC(c3cc4ccccc4o3)=NN2C(=O)Cn2c3ccccc3c3nc4ccccc4nc32)c(O)c1 (stereo not drawn)	16	9 (≈ 15.9 µM)	28 (≈ 49.3 µM)	inactive	11	11	13	10	11	13.5 (≈ 23.8 µM)	5 (≈ 8.81 µM)	14.5 (≈ 25.5 µM)	14	26 (≈ 45.8 µM)	18.5 (≈ 32.6 µM)
COc1ccc(C2CC(c3cc4ccccc4o3)=NN2C(=O)Cn2c3ccccc3c3nc4ccccc4nc32)cc1 (stereo not drawn)	16	8 (≈ 14.5 µM)	19 (≈ 34.4 µM)	inactive	17	11	12	13	14	5 (≈ 9.06 µM)	4.5 (≈ 8.16 µM)	12 (≈ 21.8 µM)	14	23.5 (≈ 42.6 µM)	12.5 (≈ 22.7 µM)
O=C(O)c1ccccc1C1CC(c2cc3ccccc3o2)=NN1C(=O)Cn1c2ccccc2c2nc3ccccc3nc21 (stereo not drawn)	12	8.5 (≈ 15 µM)	24 (≈ 42.4 µM)	inactive	11	8	12	14	10	13 (≈ 23 µM)	10.5 (≈ 18.6 µM)	15 (≈ 26.5 µM)	10	30.5 (≈ 53.9 µM)	6.5 (≈ 11.5 µM)
O=C(Cn1c2ccccc2c2nc3ccccc3nc21)N1N=C(c2cc3ccccc3o2)CC1/C=C/c1ccccc1 (stereo not drawn)	12	4.5 (≈ 8.22 µM)	22.5 (≈ 41.1 µM)	inactive	8	10	14	10	9	20.5 (≈ 37.4 µM)	10 (≈ 18.3 µM)	14.5 (≈ 26.5 µM)	10	26.5 (≈ 48.4 µM)	18.5 (≈ 33.8 µM)
CCn1cc(C(=O)O)c(=O)c2cc(F)c(N3CCNCC3)cc21 [NORFLOXACIN]	22	1.5 (≈ 4.7 µM)	22 (≈ 68.9 µM)	–	20	24	28	28	32	1.3 (≈ 4.07 µM)	0.12 (≈ 0.376 µM)	20.2 (≈ 63.3 µM)	30	2.6 (≈ 8.14 µM)	1.8 (≈ 5.64 µM)
O=C(Cn1c2ccccc2c2nc3ccccc3nc21)N1N=C(c2cc3ccccc3o2)CC1c1ccco1 (stereo not drawn)	14	10.5 (≈ 20.5 µM)	26.5 (≈ 51.8 µM)	inactive	10	9	10	8	10	15 (≈ 29.3 µM)	5.6 (≈ 10.9 µM)	16.5 (≈ 32.3 µM)	8	30 (≈ 58.6 µM)	21 (≈ 41.1 µM)
O=C(Cn1c2ccccc2c2nc3ccccc3nc21)N1N=C(c2cc3ccccc3o2)CC1c1ccc(Cl)cc1 (stereo not drawn)	15	16.5 (≈ 29.7 µM)	28 (≈ 50.4 µM)	inactive	7	10	8	10	10	22.5 (≈ 40.5 µM)	5.5 (≈ 9.89 µM)	16 (≈ 28.8 µM)	14	22 (≈ 39.6 µM)	16.5 (≈ 29.7 µM)
CN(C)c1ccc(C2CC(c3cc4ccccc4o3)=NN2C(=O)Cn2c3ccccc3c3nc4ccccc4nc32)cc1 (stereo not drawn)	13	7 (≈ 12.4 µM)	36.5 (≈ 64.6 µM)	inactive	10	10	14	11	7	13.5 (≈ 23.9 µM)	9 (≈ 15.9 µM)	9.5 (≈ 16.8 µM)	9	25.5 (≈ 45.2 µM)	14 (≈ 24.8 µM)
O=C(Cn1c2ccccc2c2nc3ccccc3nc21)N1N=C(c2cc3ccccc3o2)CC1c1ccccc1Cl (stereo not drawn)	14	10 (≈ 18 µM)	30 (≈ 54 µM)	inactive	8	9	11	9	10	21.5 (≈ 38.7 µM)	7 (≈ 12.6 µM)	15 (≈ 27 µM)	12	25 (≈ 45 µM)	17.5 (≈ 31.5 µM)
O=C(Cn1c2ccccc2c2nc3ccccc3nc21)N1N=C(c2cc3ccccc3o2)CC1c1ccccc1 (stereo not drawn)	20	2.5 (≈ 4.79 µM)	28.5 (≈ 54.6 µM)	inactive	14	8	16	11	8	8 (≈ 15.3 µM)	2 (≈ 3.83 µM)	17 (≈ 32.6 µM)	12	28.5 (≈ 54.6 µM)	15.5 (≈ 29.7 µM)
O=C(Cn1c2ccccc2c2nc3ccccc3nc21)N1N=C(c2cc3ccccc3o2)CC1c1ccccc1[N+](=O)[O-] (stereo not drawn)	13	9.5 (≈ 16.8 µM)	22 (≈ 38.8 µM)	inactive	16	10	12	12	12	5.5 (≈ 9.71 µM)	8.5 (≈ 15 µM)	14.5 (≈ 25.6 µM)	10	24 (≈ 42.4 µM)	10.5 (≈ 18.5 µM)
